Bioassay records deposited in PubChem by The Scripps Research Institute Molecular Screening Center.
LYPLA2 counter – LYPLA2 (human) inhibition in PME1 counter-screen | O95372 | recombinant LYPLA2, FP-Rh probe fluorescence polarization | inhibition, % at 5.9 µM | actives 0.38% (n = 320,000);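 active = inhibition above the screen-wide mean plus 3 SD, limit set per campaign, cut at about 26% in these data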;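 note: 0% = LYPLA2 with DMSO and 100% = wells lacking LYPLA2 enzyme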
Target sequence (O95372 whole entry, looked up): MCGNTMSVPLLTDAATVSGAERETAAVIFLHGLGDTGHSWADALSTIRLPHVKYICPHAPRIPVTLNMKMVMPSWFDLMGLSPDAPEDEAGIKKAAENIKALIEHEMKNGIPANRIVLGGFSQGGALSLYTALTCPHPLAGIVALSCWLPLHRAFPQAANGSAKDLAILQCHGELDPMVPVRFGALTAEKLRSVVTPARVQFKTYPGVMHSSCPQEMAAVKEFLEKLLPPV
PAD4 FP inh – PAD4 (human) enzyme inhibition; Q9UM07; recombinant PAD4, RCA probe fluorescence polarization; inhibition, % at 6.36 µM; actives 0.41% (n = 330,000); AID 485272;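 active = percent inhibition above a cutoff equal to the mean of all tested compounds plus 3 SD, cut at about 15% in these data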;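 note: 0% = PAD4 with RCA probe and DMSO and 100% = probe without PAD4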
RBBP9 inhibitor – inhibitors of human serine hydrolase RBBP9 | recombinant RBBP9, FP-Rh probe fluorescence polarization | inhibition, % at 7.94 µM | actives 0.2% (n = 220,000) | AID 1515;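 active = inhibition above the campaign mean of all tested compounds plus 3 SD, cut at about 14% in these data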;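 note: plate controls were DMSO wells with RBBP9 for no effect and wells lacking RBBP9 protein for full effect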
Target sequence (O75884 whole entry, looked up): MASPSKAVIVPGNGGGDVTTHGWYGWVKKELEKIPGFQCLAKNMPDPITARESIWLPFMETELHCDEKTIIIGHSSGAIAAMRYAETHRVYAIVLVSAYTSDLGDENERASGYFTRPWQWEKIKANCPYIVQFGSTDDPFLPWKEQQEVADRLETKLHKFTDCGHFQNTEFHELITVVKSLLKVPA
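System: RBBP9 protein / Buffer or medium: Tris/NaCl buffer pH 8.0 with 0.1% Pluronic / Probe or stimulus: Serine-hydrolase probe FP-Rh, 375 nM pre-mixing / Dosing: 7.94 µM single dose, 0.794% DMSO / Times: enzyme-compound preincubation 30 min, then probe labeling 45 min, 25 °C / Technique: fluorescence polarization (mP), excitation 525 nm, emission 598 nm / Replication: singlicate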
Fam108B counter – blocks mouse Fam108B hydrolase in RBBP9 counter-screen. recombinant Fam108B, FP-Rh probe fluorescence polarization. inhibition, % at 9.51 µM. actives 0.33% (n = 300,000);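 active = inhibition above the screen mean inhibition plus 3 SD, computed separately per campaign, cut at about 18% in these data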;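 note: inhibitors lower polarization as less probe binds the enzyme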
PME-1 inh – PME-1 (human) inhibition; actives 0.53% (n = 320,000); recombinant PME-1, FP-Rh probe fluorescence polarization; inhibition, % at 5.9 µM; Q9Y570;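 active = inhibition above the campaign mean of all compounds plus 3 SD, cut at about 26% in these data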;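 note: competitive labeling of PME-1 active site by serine hydrolase directed probe; 0% = PME-1 with DMSO and 100% = wells lacking PME-1 enzyme; inhibitors block probe labeling so polarization falls and inhibition rises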
LYPLA1 counter – blocks human lysophospholipase 1, a PME1 counter-screen; O75608; recombinant LYPLA1, FP-Rh probe fluorescence polarization; inhibition, % at 5.9 µM; actives 0.16% (n = 320,000); AID 2174;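 active = inhibition above the mean of all tested compounds plus 3 SD, set per campaign, cut at about 14% in these data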;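 note: inhibitors block serine hydrolase probe labeling of LYPLA1 so polarization falls; 0% = enzyme with DMSO and 100% = wells lacking LYPLA1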
Target sequence (O75608 whole entry, looked up): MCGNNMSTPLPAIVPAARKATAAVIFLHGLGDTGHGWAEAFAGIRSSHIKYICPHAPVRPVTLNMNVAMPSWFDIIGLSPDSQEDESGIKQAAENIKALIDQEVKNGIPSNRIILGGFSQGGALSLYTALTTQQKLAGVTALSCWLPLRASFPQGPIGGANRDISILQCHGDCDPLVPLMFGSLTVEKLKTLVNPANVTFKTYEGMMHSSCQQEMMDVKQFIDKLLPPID
LYPLA1 confirm – LYPLA1 (human) inhibition, confirmation counter-screen | actives 69% (n = 480) | inhibition, % at 5.9 µM | AID 2233 | shares compounds with LYPLA1 counter | recombinant LYPLA1, FP-Rh probe fluorescence polarization;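 active = mean inhibition across replicates above the hit cutoff set in the primary screen, cut at about 15% in these data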;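 note: loss of FP-Rh probe labeling of LYPLA1 seen as lower polarization; 0% = LYPLA1 with DMSO and 100% = wells lacking LYPLA1 enzyme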
Numbers without * were called inactive. Only some compounds are listed: those with a hit (about 1.3% of all), similar ones and a draw of the others.

`O=C(O)c1ccc(CSc2nc3ccccc3c(=O)n2-c2ccccc2)cc1` gave LYPLA2 counter 22, PAD4 FP inh 1, Fam108B counter -2, PME-1 inh 2, LYPLA1 counter 17* and LYPLA1 confirm 27*.
For CCC(C(=O)OCC(=O)N(CC)c1c(N)n(Cc2ccccc2)c(=O)[nH]c1=O)c1ccccc1 (configuration not stated) the results were LYPLA2 counter -12, PAD4 FP inh -15, PME-1 inh -3 and LYPLA1 counter -5.
For COc1ccc(OC)c(NC(=O)C2CCC(CNc3c(N4CCC(C)CC4)c(=O)c3=O)CC2)c1 (configuration not stated) the results were LYPLA2 counter 6, PAD4 FP inh -5, RBBP9 inhibitor 3, Fam108B counter -2, PME-1 inh -1, LYPLA1 counter 45* and LYPLA1 confirm 44*.
`CC(C)(C)c1ccc(S(=O)(=O)/N=C2\C=C(NS(=O)(=O)c3ccccc3)C(=O)c3ccccc32)cc1` gave LYPLA2 counter 0, PAD4 FP inh 2, Fam108B counter 5, PME-1 inh 16 and LYPLA1 counter -3.
For COc1ccc(-n2nc(C(=O)NCC(=O)N3CCN(C)CC3)c3ccccc3c2=O)cc1OC the results were LYPLA2 counter 7, PAD4 FP inh -4, RBBP9 inhibitor -4, Fam108B counter 4, PME-1 inh 4 and LYPLA1 counter 1.
CS(=O)(=O)N1CCN=C1SCc1ccc([N+](=O)[O-])cc1 was read as LYPLA2 counter 5, PAD4 FP inh -1, RBBP9 inhibitor 2, Fam108B counter 4, PME-1 inh 4, LYPLA1 counter active and LYPLA1 confirm 0.
Screening Cc1cc(C(C)(C)C)cc(S(=O)(=O)NCCc2ccncc2)c1C returned LYPLA2 counter -2, PAD4 FP inh 2, Fam108B counter -2, PME-1 inh 3 and LYPLA1 counter -1.
Screening CCOC(=O)c1cccc(NC(=O)c2ccc3c(c2)C(=O)N(CC2CCCO2)C3=O)c1 (configuration not stated) returned LYPLA2 counter 3, PAD4 FP inh -1, Fam108B counter -4, PME-1 inh -10, LYPLA1 counter 28* and LYPLA1 confirm 31*.
Screening O=C(O)c1cc(NN=C2c3ccccc3-c3ccccc32)ccc1Cl returned LYPLA2 counter 13, PAD4 FP inh 1, Fam108B counter 7, PME-1 inh 35*, LYPLA1 counter 16* and LYPLA1 confirm 16*.
COc1ccc(NC(=O)CC2Nc3cccc4cccc(c34)NC2=O)cc1 (configuration not stated) was read as LYPLA2 counter 11, PAD4 FP inh -11, RBBP9 inhibitor 11, Fam108B counter 6, PME-1 inh 9 and LYPLA1 counter 4.
`Cc1ccc(NC(=O)COc2ccc(Br)cc2C)cc1` gave LYPLA2 counter -1, PAD4 FP inh -2, RBBP9 inhibitor 0, Fam108B counter 5, PME-1 inh -50 and LYPLA1 counter 2.
`CC1Cc2ccccc2N1C(=O)CN1CCC(C(N)=O)CC1` (configuration not stated) gave LYPLA2 counter 0, PAD4 FP inh -2, RBBP9 inhibitor -4, Fam108B counter 5, PME-1 inh 2 and LYPLA1 counter -2.
CC(C)[C@H](NC(=O)c1ccccc1)C(=O)OCC(=O)N1CCN(C(=O)c2ccco2)CC1 was read as LYPLA2 counter -2, PAD4 FP inh -1, RBBP9 inhibitor -14, Fam108B counter 7, PME-1 inh -1 and LYPLA1 counter -4.
O=C(Nc1ccc(Nc2ccccc2)cc1)c1ccc(Cl)cc1 was read as LYPLA2 counter -8, PAD4 FP inh 1, Fam108B counter 1, PME-1 inh 2 and LYPLA1 counter -7.
Clc1cccc(C2Nc3cccc4cccc(c34)N2)c1Cl was read as LYPLA2 counter 0, PAD4 FP inh -5, Fam108B counter 9, PME-1 inh -5 and LYPLA1 counter -1.
Screening CC1CCN(c2ccc(NC(=O)c3ccc(Br)o3)cc2)CC1 returned LYPLA2 counter -2, PAD4 FP inh -4, Fam108B counter 5, PME-1 inh -1 and LYPLA1 counter -5.
CCOc1ccc(NC(=S)NC(=O)c2c(Br)cnn2C)c([N+](=O)[O-])c1 was read as LYPLA2 counter 21, PAD4 FP inh -5, RBBP9 inhibitor -5, Fam108B counter -2, PME-1 inh 2, LYPLA1 counter 18* and LYPLA1 confirm 59*.
For NS(=O)(=O)c1ccc(NC(=O)c2cc(Cl)sc2Cl)cc1 the results were LYPLA2 counter -2, PAD4 FP inh -2, Fam108B counter 5, PME-1 inh -1 and LYPLA1 counter -2.
Screening CC(C)(CNC(=O)CC1C(=O)NCCN1Cc1cccc(F)c1F)N1CCOCC1 (configuration not stated) returned LYPLA2 counter -3, PAD4 FP inh -1, Fam108B counter 1, PME-1 inh 0 and LYPLA1 counter 3.
CN(CCCC1CCCC1)C(=O)c1cc(COc2ccc(F)c(F)c2)on1 was read as LYPLA2 counter 12, PAD4 FP inh 5, Fam108B counter -4, PME-1 inh -6, LYPLA1 counter 16* and LYPLA1 confirm 28*.
`C/C(=N/NC(=O)c1cc2ccccc2cc1O)C1C(=O)c2ccccc2C1=O` gave LYPLA2 counter 24, PAD4 FP inh -7, RBBP9 inhibitor -2, Fam108B counter 75*, PME-1 inh 79*, LYPLA1 counter 63* and LYPLA1 confirm 57*.
`O=C(CN1CCN(C(=O)c2ccccc2)CC1)Nc1cc(S(=O)(=O)N2CCCC2)ccc1Cl` gave LYPLA2 counter 10, PAD4 FP inh -2, PME-1 inh 15, LYPLA1 counter 78* and LYPLA1 confirm 81*.
For COc1ccc(S(=O)(=O)Nc2ccc(Cc3ccncc3)cc2)cc1C the results were LYPLA2 counter 4, PAD4 FP inh 0, Fam108B counter -6, PME-1 inh 19, LYPLA1 counter 36* and LYPLA1 confirm 47*.
CC1=C(C(=O)Nc2ccc(Cl)cc2)C2(CCCCC2)C(C(N)=O)C(=S)N1 (configuration not stated) was read as LYPLA2 counter -1, PAD4 FP inh -8, RBBP9 inhibitor 6, Fam108B counter 2, PME-1 inh 4 and LYPLA1 counter 1.
For CC(=O)Nc1ccc(NC(=O)COC(=O)C2CCCCC2)cc1 the results were PAD4 FP inh -4.
For CCN(CC)S(=O)(=O)c1cccc(-c2nnc(SCCOc3ccccc3)o2)c1 the results were LYPLA2 counter 1, PAD4 FP inh 3, RBBP9 inhibitor -8, Fam108B counter -6, PME-1 inh -10, LYPLA1 counter 41* and LYPLA1 confirm 51*.
For Cc1cc(C)c2oc(C(=O)N3CCN(Cc4ccccc4)CC3)cc(=O)c2c1 the results were LYPLA2 counter -6, PAD4 FP inh 1, Fam108B counter -4, PME-1 inh 3, LYPLA1 counter 21* and LYPLA1 confirm 26*.
